A word on the CC50: it is the concentration at which the toxic effect on the cells reaches its halfway point. The EC50 is the concentration giving half of the maximal effect.

The source made the active and inactive calls. No cut-off for these calls is given here.

These results are taken from ChEMBL document CHEMBL5674882, “Benzolactam-related compounds promote apoptosis of HIV-infected human cells via protein kinase C-induced HIV latency reversal” (J Biol Chem, 2019).

Data set [1] can be described thus: Toxicity in human U-937 cells assessed as reduction in cell viability after 48 hrs by WST8 assay. Type of data set: cell-based. The procedure, abridged: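 Parental, uninfected lines (A3.01 for ACH-2, U937 for U1) at 5 × 10^5 cells/ml cultured with or without drug. Viable cells read at 48 h (day 2) and expressed as % of untreated control. CC50 taken as the concentration lowering viability by 50%.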
For orientation: Formazan colour is commonly taken as a measure of viable cells.

Data set [2] concerns the target T1, Protein kinase C (PKC) (Homo sapiens) (UniProt O94806+P41743+P17252+P05129+Q05655+P05771+Q05513+Q02156+P24723+Q15139+Q04759). In words: Activation of PKC CD4+ T-cells purified from HIV-infected patient assessed as increase in transcription of HIV mRNA at 1 uM incubated for 24 hrs by qRT-PCR method. The note with it: CD4+ T cell, filed as activator. Type of data set: cell-based. The procedure, abridged: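 CD4+ T-cells purified from PBMC of eight cART-treated HIV+ patients (cART ≥5 years, plasma viral load <20 copies/ml), plated at 2.5 × 10^6 cells/ml and treated 24 h. Total RNA extracted; HIV RNA quantified by qRT-PCR against a plasmid standard curve, normalized per ng input RNA, and expressed as fold over untreated cells. Medians of eight individuals; Mann-Whitney U test.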

Data set [3] in a line: Toxicity in human CD4+ T-cells assessed as elevation of supernatant cytokine concentrations of TNFalpha incubated for 24 hrs in presence of JQ1 by bead-based immunoassay. The note with it: cd4+ t cell. The procedure, abridged:
(§1)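 Purified CD4+ T-cells from healthy donors treated 24 h with 1 μm drug, 1 μm JQ1, or the combination. IL-2, IL-5, IL-6, IL-13, TNFα and IFN-γ in supernatants measured by flow-cytometry bead-based Th1/Th2 immunoassay. Run in duplicate.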

Data set [4] deals with J-Lat 6.3. The experiment in a line: Induction of apoptosis in human J-Lat 6.3 cells assessed as caspase-3 activation at 1 uM incubated for 24 hrs by flow cytometry. Type of data set: functional. The procedure, abridged: (§2)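 Cells fixed in 1% paraformaldehyde, permeabilized, stained 30 min on ice with anti-active caspase-3 mAb, and analysed by flow cytometry. Three independent experiments.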
In general terms: Flow cytometry measures light scatter and fluorescence of single cells or particles in a stream.

Data set [5] deals with ACH-2 cell line. The experiment in a line: Induction of apoptosis in human ACH-2 cells at 1 uM incubated for 48 hrs by propidium iodide/annexin-V staining based flow cytometry (reference value: 3.16%). Format: functional.
Data set [6] in a line: Toxicity in human CD4+ T-cells assessed as increase in ratio of CD69+ cells incubated for 24 hrs by flow cytometry. Type of data set: cell-based. The note with it: cd4+ t cell. The procedure, abridged: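 Primary CD4+ T-cells from healthy donors treated with drug for 24 h. Cells stained with anti-CD25 and anti-CD69 antibodies (plus CD3, CD4, HLA-DR) for 30 min on ice, then marker-positive proportions quantified by flow cytometry.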

Data set [7] has as its target T1, Protein kinase C (PKC) (Homo sapiens). The experiment in a line: Activation of PKC in human ACH-2 cells infected with latent HIV-1 assessed as reversal of HIV-1 latency by measuring increase in p24 antigen level at 1 to 10000 nM incubated for 48 hrs by chemiluminescent enzyme immunoassay. The note with it: ACH-2 cell line, filed as activator, dose 1-10000 nM. Format: cell-based. The procedure, abridged:
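ACH-2 or U1 cells (5 × 10^5 cells/ml) incubated 48 h with graded drug concentrations. Supernatant p24 antigen measured by automated chemiluminescent immunoassay. EC50 calculated taking the maximum response with excess PMA as 100%. Means ± S.D. of three independent experiments.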

Data set [8] has the same target. The experiment in a line: Activation of PKC in human J-Lat 10.6 cells infected with latent HIV-1 assessed as reversal of HIV-1 latency by measuring increase of GFP-positive cells at 100 to 400 nM in presence of 500 nM GSK525762A incubated for 24 hrs by flow cytometry. Format: cell-based. The note with it: filed as activator, dose 100-400 nM.
Data set [9] in a line: Toxicity in human PBMC assessed as reduction in cell viability after 5 days by WST8 assay. Type of data set: cell-based. The note with it: time 5 day. The procedure, abridged:
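PBMC from a healthy donor exposed to drug, with viability determined at day 5. CC50 is the concentration reducing viability by 50%.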

Data set [10] in a line: Toxicity in human CD4+ T-cells assessed as elevation of supernatant cytokine concentrations of IL-6 incubated for 24 hrs by bead-based immunoassay. The note with it: cd4+ t cell. The procedure, abridged:
as §1

Data set [11] has as its target Protein kinase C (PKC). The experiment in a line: Activation of PKC in human J-Lat 6.3 cells infected with latent HIV-1 assessed as reversal of HIV-1 latency by measuring increase of GFP-positive cells at 1 to 10000 nM incubated for 24 hrs by flow cytometry. Type of data set: cell-based. The procedure, abridged: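 J-Lat 10.6 or J-Lat 6.3 cells (5 × 10^5 cells/ml) incubated 24 h with graded drug concentrations; % GFP-positive cells determined by flow cytometry. Means ± S.D. of three independent experiments.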

Data set [12] has as its system J-Lat 6.3 (Homo sapiens). The experiment in a line: Induction of apoptosis in human J-Lat 6.3 cells at 1 uM incubated for 48 hrs after pre-incubated for 2 hrs with 20 uM caspase inhibitor Q-VD-Oph by propidium iodide/annexin-V staining based flow cytometry.
Data set [13] addresses T1, Protein kinase C (PKC) (Homo sapiens). The experiment in a line: Activation of PKC in human J-Lat 6.3 cells infected with latent HIV-1 assessed as reversal of HIV-1 latency by measuring increase of GFP-positive cells at 10 uM in presence of PKC alpha/beta inhibitor Go-6976 incubated for 24 hrs by flow cytometry. Type of data set: cell-based. The procedure, abridged: (§3)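 J-Lat 6.3 cells pretreated 3 h with a PKC inhibitor: Gö 6983 1 µM, Gö 6976 1 µM, GF 109203X 1 µM, PKCθ/δ inhibitor 10 µM, or Rottlerin 1 µM. Then exposed to 10 µM compound for 24 h; GFP-positive cells counted by flow cytometry. Mean ± S.D.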

For data set [14] the target is unchanged. The experiment in a line: Activation of PKC in human J-Lat 6.3 cells infected with latent HIV-1 assessed as reversal of HIV-1 latency by measuring increase of GFP-positive cells at 10 uM in presence of PKC alpha/beta/gamma inhibitor GF109203X incubated for 24 hrs by flow cytometry. Type of data set: cell-based. The procedure, abridged: as §3
Data set [15] relates to ACH-2 cell line. In words: Induction of apoptosis in human ACH-2 cells at 1 uM after 48 hrs by PI/annexin-V staining based flow cytometry. Format: functional.
The subject of data set [16] is U1. The experiment in a line: Induction of apoptosis in human U1 cells at 1 uM after 48 hrs by PI/annexin-V staining based flow cytometry. Format: functional.
In data set [17] the target is T1, Protein kinase C (PKC) (Homo sapiens). In words: Synergistic activation of PKC in human U1 cells infected with latent HIV-1 assessed as reversal of HIV-1 latency by measuring increase in p24 antigen level at 25 nM incubated for 48 hrs in presence of 100 nM JQ1 by chemiluminescent enzyme immunoassay relative to compound alone. Format: cell-based. The note with it: filed as activator. The procedure, abridged: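 U1 cells at 5 × 10^5 cells/ml incubated 48 h with test agent alone or plus 100 nm JQ1. Supernatant p24 antigen quantified by automated immunoassay. Fold reactivation computed versus the same agent without JQ1. Mean ± S.D. of three independent experiments.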

For data set [18] the target is unchanged. The experiment in a line: Activation of PKC in human J-Lat 10.6 cells infected with latent HIV-1 assessed as reversal of HIV-1 latency by measuring increase of GFP-positive cells at 100 to 400 nM in presence of 200 nM Prostratin incubated for 24 hrs by flow cytometry. The note with it: filed as activator, dose 100-400 nM. Type of data set: cell-based.
Data set [19] has as its system Jurkat. The experiment in a line: Induction of apoptosis in human Jurkat cells assessed as caspase-3 activation at 1 uM incubated for 24 hrs by flow cytometry. Type of data set: functional. The procedure, abridged:
as §2

`CCCCCCCCCCc1ccc2c(c1)N(C)[C@@H](C(C)C)C(=O)N[C@H](CO)C2`: in data set [1], the CC50 at 48 h worked out at 61.2 µM. For the same compound, the outcome in data set [2], in data set [7], in [8] and in data set [18] was Active. In addition, the Activity result is reported as “Non-Toxic” in data set [3]; 12.2% in [4]; 58% in data set [5]; “Non-Toxic” in data set [6]; “Toxic” in [10]; 59.7% in [15]. Moreover, the results for the Activity in data set [16] and in [19] were 30.4% and 2.63%, respectively. The CC50 at 120 h in data set [9] was found to be 39.9 µM. In data set [11], the EC50 was 6.3 µM. The outcome in data set [12], in data set [13] and in data set [14] was inactive. Also, the fold change (FC) in data set [17] was determined as 22.9.
